Screening data as filed in PubChem BioAssay.
AHR activator: human AHR activation; AID 2796; activation, % at 5 µM; AHR-responsive luciferase reporter cells, luminescence; hit rate 2.5% among 320,000; in the data active means activation above about 47%;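 further: 0% = vehicle wells and 100% = reference agonist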
Yeast superoxide: yeast age-related superoxide inhibition as caloric restriction mimetic | superoxide response (% of plate mean), % at 10 µM | hit rate 0.18% among 330,000 | S. cerevisiae aged cells, superoxide DHE fluorescence; hits give low values;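 active means superoxide response under a set limit, about three screen SD below normal, cut at about 65% in these data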;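 further: yeast aged for seven days with compound at 30 °C before DHE staining; 100% = average MFI of all compound-treated wells on the plate with controls excluded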
SMARCA2 activ: SMARCA2 function activation, primary screen; MG213 cells, MMTV-luciferase reporter, dexamethasone, overnight; hit rate 1% among 370,000; activation, % at 9.1 µM; in the data active means activation above about 7.8%;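 further: 0% = vehicle wells and 100% = reference activator wells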
SR-BI DiI inh: mouse SR-BI HDL lipid transfer inhibition; AID 488896; ldlA[mSR-BI] CHO cells, DiI-HDL uptake fluorescence, 3 h; hit rate 0.96% among 320,000; Q61009; inhibition, % at 12.5 µM;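 active means mean replicate inhibition of at least 70% and a set share of replicates each scoring 70 or more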;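 further: 0% = median of neutral control wells and 100% = median of positive control wells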
Target sequence (Q61009 whole entry, looked up): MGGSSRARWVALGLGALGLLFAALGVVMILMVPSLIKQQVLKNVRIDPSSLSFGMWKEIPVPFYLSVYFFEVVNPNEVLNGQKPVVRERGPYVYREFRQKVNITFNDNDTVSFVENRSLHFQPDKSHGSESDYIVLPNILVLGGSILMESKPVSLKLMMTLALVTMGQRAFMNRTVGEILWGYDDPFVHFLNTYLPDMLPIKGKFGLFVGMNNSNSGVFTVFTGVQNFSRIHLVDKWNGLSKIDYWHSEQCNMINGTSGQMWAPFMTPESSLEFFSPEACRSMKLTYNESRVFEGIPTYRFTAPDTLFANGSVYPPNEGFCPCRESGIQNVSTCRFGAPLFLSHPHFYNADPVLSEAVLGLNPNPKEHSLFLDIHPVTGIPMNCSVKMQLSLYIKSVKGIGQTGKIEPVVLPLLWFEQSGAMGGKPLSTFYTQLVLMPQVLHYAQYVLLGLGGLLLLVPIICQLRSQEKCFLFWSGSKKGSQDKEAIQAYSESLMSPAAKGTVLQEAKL
Hep lipid drop: modulators of hepatic lipid droplet formation. AML12 mouse hepatocytes, oleate lipid droplets, BODIPY imaging. inhibition, % at 6.5 µM. hit rate 0.4% among 240,000. AID 1656;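 active means lipid droplet intensity inhibited by at least 50%, with more than 500 cells counted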
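Test system: AML12 hepatocytes (mouse); reagent: oleate loading, 100 µM; dosing: one dose, 6.5 µM compound; incubation: overnight exposure; signal: fluorescence imaging, 20x objective, two fields per well; read-out basis: % inhibition of corrected integrated BODIPY droplet signal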
SR-BI uptake up: enhances SR-BI lipid uptake from DiI-HDL; CHO ldlA[mSR-BI] cells, DiI-HDL uptake fluorescence, 3 h; 100 = double the neutral-control signal; activation, % at 12.5 µM; hit rate 0.096% among 320,000;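 active means mean replicate activation of at least 60% and every replicate at or above 60%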;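 further: 0% = median plate neutral-control signal and 100% = twice that signal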
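System: LDL receptor-deficient CHO ldlA cells overexpressing murine SR-BI | Timing: 3 h uptake period with compound, 37 °C | Medium: HEPES-buffered (25 mM, pH 7.4) F12 plus 0.5% BSA | Dosing: Single-point compound dose | Signal: Bottom-read fluorescence, 550/595 nm | Read-out: Retained DiI signal reflecting DiI-HDL uptake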
SMARCA2 conf: confirmation of SMARCA2 (BRM) function activators | hit rate 30% among 3,500 | MG213 cells, MMTV-luciferase with dexamethasone, luminescence, overnight; MG213 cells expressing E1A, Rb sequestered; DMSO wells 0%, reference activator 100% | activation, % at 9.1 µM | shares compounds with SMARCA2 activ;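 active means activation above its plate's cutoff, the mean activation of tested wells plus 3 SD, cut at about 7.9% in these data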
GAL4-VP16 Luc: GAL4-VP16 reporter activation counter-screen; shares compounds with SMARCA2 activ; HEK293 GAL4-VP16 pG5luc reporter, luciferase luminescence; scaled: DMSO wells 0%, SAHA wells 100%; activation, % at 9.1 µM; hit rate 41% among 3,500; AID 686939;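 active means activation above the solvent-only control well mean plus 3 SD, averaged across control plates, cut at about 5.2% in these data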
* hit, by the source's call; ? = inconclusive; . = no result shown. This is a sample that favours compounds with a hit; in the whole collection about 4.3% have one here.

SMILES	AHR activator	Yeast superoxide	SMARCA2 activ	SR-BI DiI inh	Hep lipid drop	SR-BI uptake up	SMARCA2 conf	GAL4-VP16 Luc
CC(C)(C)SCCNC(=O)/C=C/c1ccccc1	8	102	8.1*	.	-16	.	6	5
O=C(Cc1ccccc1[N+](=O)[O-])c1ccc2c(c1)OCO2	.	.	11*	-5	.	5	4	3
CC(=NNc1cc(C)c2cc(C)ccc2n1)c1ccccn1	.	.	-4	.	.	.	.	.
C/C(=N\NC(=O)c1ccc(O)cc1O)c1cccnc1	.	96	10*	7	2	-7	3	3
N#CCC[C@@H]1CC[C@]2(CCCN(C(=O)c3ccno3)C2)O1	.	.	-1	.	.	.	.	.
Cc1ccc(-n2nc3c(c2NC(=O)c2ccco2)CS(=O)(=O)C3)cc1	-1	102	-1	-17	-26	17	.	.
O=C(CCSc1ccc(Cl)cc1)N1CCN(c2ccc(O)cc2)CC1	1	89	-2	.	-8	.	.	.
O=C(CNCc1cccc2ccccc12)Nc1ccccc1[N+](=O)[O-]	13	107	9.7*	-3	21	3	-2	0
Cc1ccc(Cn2ccnc2C(=O)Nc2ccccc2)cc1	14	104	9.3*	-14	-3	14	6	3
O=C(CCNC(=O)c1ccccc1Cl)NCCCSc1ccccc1	2	92	-1	-10	.	10	.	.
CN1CCN(c2ccc(NC(=O)CSc3ccccc3)cc2F)CC1	9	99	8.1*	-14	-3	14	7	8.6*
CCc1ccccc1CNC(=O)C1CCC(CNS(=O)(=O)c2cccc3cccnc23)CC1 (stereo unspecified)	.	.	-1	.	.	.	.	.
CCCCNC(=S)NNC(=O)c1csc(C)c1CC	0	103	8.3*	-25	-6	25	-2	2
CCC1([N+](=O)[O-])COC(C=Cc2ccccc2)OC1 (stereo unspecified)	.	.	9.7*	-7	.	7	5	4
O=C1C(NS(=O)(=O)c2ccc(Br)cc2)=C(N2CCCCC2)C(=O)c2ccccc21	6	174	1	12	19	-12	.	.
O=C(CSc1nc2ccccc2s1)N/N=C/c1ccco1	13	98	8.8*	-15	2	15	8.9*	0
Cc1cc(-c2ccco2)c(C#N)c2nc3ccccc3n12	-11	69	12*	10	.	-10	41*	6.5*
C/C(Nc1cccc(F)c1)=C(/C#N)C(N)=O	0	100	8.3*	-22	27	22	-3	0
O=c1c(-c2ccco2)nc2ccccc2n1C(CCc1ccccc1)c1nc2ccccc2[nH]1 (stereo unspecified)	.	.	11*	.	.	.	-2	2
COc1ccc(S[C@]2(C(=O)N(C)C)CC(=O)N(c3ccc(C#N)cc3)[C@@H]2c2ccc(OC)cc2)cc1	.	.	2	.	.	.	.	.
COc1ccc(-c2cc(-c3cc(C)ccc3O)[nH]n2)cc1	27	126	16*	69	-8	-69	17*	5.8*
CC(=O)N[C@@H]1C[C@@H]2O[C@H](CO)CC[C@@H]2O[C@@H]1CCc1ccc(C#CC2(O)CCCC2)cc1	.	.	-3	.	.	.	.	.
CC(=O)Nc1cccc(CCc2nc3ccccc3[nH]2)c1	11	101	-1	-135	2	?	.	.
Clc1ccccc1OCc1nc(-c2ccccn2)no1	-4	77	12*	10	11	-10	15*	8.7*
O=c1c2ccccc2sc2ccccc12	.	.	8.5*	-17	.	17	7	5.9*
SMILES	AHR activator	Yeast superoxide	SMARCA2 activ	SR-BI DiI inh	Hep lipid drop	SR-BI uptake up	SMARCA2 conf	GAL4-VP16 Luc
COc1ccc2[nH]c3c(c2c1)CCN[C@]31C(=O)N(Cc2cn(Cc3ccccc3)nn2)c2ccccc21	.	.	-3	.	.	.	.	.
c1ccc(-c2nc3ccccc3o2)nc1	21	93	3	-6	.	6	.	.
COCc1[nH]nc2c1C(c1ccc3c(c1)OCO3)N(Cc1ccccc1)C2=O (stereo unspecified)	.	.	-3	.	.	.	.	.
C[C@H]1C2CC(OC(=O)Nc3ccccc3C(F)(F)F)C(C2)[C@H]2CCCCN21 (stereo partly specified)	.	.	-2	.	.	.	.	.
O=C(NCCC1=CCCCC1)NC1CCCCC1	4	102	8.7*	-19	5	19	8.1*	8.7*
CC(C)c1[nH]nc2c1C(c1ccc3c(c1)OCO3)NC2=O (stereo unspecified)	.	.	0	.	.	.	.	.
CN(C)c1cccc2c(S(=O)(=O)NCC3CCN(C(=O)C(=O)c4cccs4)CC3)cccc12	.	.	-6	.	.	.	.	.
CS(=O)(=O)Nc1cccc(-c2cc(NC=O)c3ncc(-c4ccc(F)c(Cl)c4)n3c2)c1	.	.	9.1*	.	.	.	6	2
CC1CCN(CC(O)COC2CC(C)CCC2C(C)C)CC1 (stereo unspecified)	13	89	-3	-11	10	11	.	.
CCCCCn1c(CN(C)Cc2ccccc2)nc2c1c(=O)n(C)c(=O)n2C	.	.	-2	2	-15	-2	.	.
Cc1occc1C(=O)N/N=C/c1ccccc1[N+](=O)[O-]	9	123	8.2*	13	-2	-13	6	9.0*
COc1ccc(CNC(=O)N(C)C[C@@H]2OCc3ccccc3-c3c(n(C)c4ccccc34)C(=O)N([C@@H](C)CO)C[C@@H]2C)cc1	.	.	-4	.	.	.	.	.
O=S1(=O)c2ccc(N3CCC[C@H]3CO)cc2O[C@@H]2CCN1C2	.	.	-2	.	.	.	.	.
Cc1nc(-c2ccc([N+](=O)[O-])cc2)sc1C(=O)O	10	82	9.6*	-25	-2	25	6	1
O=C(COC(=O)c1ccc(Sc2ncn[nH]2)c([N+](=O)[O-])c1)Nc1cccc(Cl)c1F	.	.	-1	.	.	.	.	.
CCCOc1ccc(N2C(=O)CC(SCCN)C2=O)cc1 (stereo unspecified)	9	96	10*	-28	0	28	7.9*	6.6*
COc1cccc(-c2cc(C(=O)N3CCCCC3C)no2)c1 (stereo unspecified)	8	94	12*	21	.	-21	6	12*
COc1ccccc1C(=O)N1CCN(C(=O)[C@@H](Cc2ccccc2)NC(=O)[C@H]2O[C@@H](n3ccc(=O)[nH]c3=O)[C@H](O)[C@@H]2O)CC1	.	.	-4	.	.	.	.	.
Cc1cc(C)cc(NC(=O)CCc2nc3sc4c(c3c(=O)[nH]2)CCCC4)c1	59*	95	24*	-29	.	29	28*	1
COc1ccc(-c2ccc(SCC(=O)NC3CCCCC3)nn2)cc1OC	13	137	8.5*	.	-3	.	11*	5
CSc1oc(-c2ccco2)nc1S(=O)(=O)c1ccc(C)cc1	-1	103	9.2*	-4	-2	4	0	1
CCN(CC(=O)Nc1cccc(OC)c1)C(=O)c1ccc(C)s1	1	96	8.2*	-17	-4	17	1	3
